Measured values from publication PMC5590686 (Drug Design, Development and Therapy, 2017).

How the values were obtained:
[1] = Bidirectional transport of puerarin across RNEC monolayers; format: in vitro ADME; details: Sprague Dawley, rat
How it was run: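 RNECs from a male Sprague Dawley rat nasal epithelium, passage 2–3, were seeded at 5×10^5 cells/cm2 on collagen-coated 0.4-μm PET Transwell membranes and grown 3 days at air interface until TEER >500 Ω·cm2. Monolayers were HBSS-washed and equilibrated 30 min at 37°C. Drug was dosed apical or basolateral with shaking at 37°C, receiver sampled 30–180 min, and quantified by C18 HPLC-UV at 250 nm. Papp = regression dQ/dt over donor C and area; ER calculated from both directions.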

P-gp = assay: Rho 123 efflux/accumulation by flow cytometry; format: cell-based, rat; details: puerarin 50, peoniflorin 20, menthol 25 μg/mL
Calu-3 cells = details: Calu-3 monolayer, cited from earlier work
[2] = rats, cited from earlier work
[3] = test system: TJ proteins ZO-1, claudin-1, F-actin; assay: Immunofluorescence of TJ proteins in RNECs; format: cell-based, rat; details: 3 h; puerarin 50, peoniflorin 20, menthol 25 μg/mL
How it was run: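 Monolayers grown on PET Transwell membranes (5×10^5 cells/cm2) were exposed to compound media for 3 h at 37°C. They were fixed in cold 4% paraformaldehyde for 30 min and blocked 1 h in goat serum. Anti-ZO-1 or anti-claudin-1 (1:100) was applied overnight at 4°C, then TRITC/FITC secondaries; F-actin was stained with phalloidin (1:150, 30 min, RT), with DAPI counterstain. Fluorescence/confocal imaging used identical settings; AOD = IntDen/Area, expressed as percentage.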

SMILES | Papp A→B at 180 min [1] | Papp B→A at 180 min [1] | Papp at 180 min [1] | efflux ratio at 180 min [1] | effect on P-gp function (Rho 123 retention) (P-gp) | Papp of puerarin bidirectional transport (Calu-3 cells; both directions) | efflux ratio (ER) (Calu-3 cells) | ability of puerarin to target the brain via intranasal administration ([2]; intranasal versus injection and oral) | bioavailability of puerarin following intranasal administration ([2]; intranasal versus oral, plasma and brain by HPLC) | immunostaining / AOD of ZO-1, claudin-1 and F-actin versus control [3] | effect of coadministration on Papp of puerarin (Calu-3 cells)
O=c1c(-c2ccc(O)cc2)coc2c([C@@H]3O[C@H](CO)[C@@H](O)[C@H](O)[C@H]3O)c(O)ccc12 [puerarin, Puerarin] | 1.27 to 1.31 ×10⁻⁶ cm/s | 1.35 to 1.41 ×10⁻⁶ cm/s | < 1.5 ×10⁻⁶ cm/s | < 2 | inhibited the function of P-gp | < 1.5 ×10⁻⁶ cm/s | < 1.5 | higher than that with injection and oral administration | significantly higher than that of oral administration | – | –
CC1CCC(C(C)C)C(O)C1 (centres unmarked) [menthol] | – | – | – | – | inhibited the function of P-gp | – | – | – | – | weaker than that of the control group | significantly (P<0.05) improved
C[C@@]12C[C@@]3(O)O[C@@H](O1)[C@]1(COC(=O)c4ccccc4)[C@H]3C[C@@]12O[C@@H]1O[C@H](CO)[C@@H](O)[C@H](O)[C@H]1O [peoniflorin] | – | – | – | – | inhibited the function of P-gp | – | – | – | – | – | remained unaltered
